Measured values as given in ChEMBL document CHEMBL1821640, “Novel 1,2,3-triazole derivatives for use against Mycobacterium tuberculosis H37Rv (ATCC 27294) strain” (J Med Chem, 2011).
Values after ≈ are worked out from the molar mass of the structure shown.

Columns and labels:
[1] = tested on: Mycobacterium tuberculosis; assay: Antimicrobial activity against Mycobacterium tuberculosis H37Rv ATCC 27294 after 5 days by Microplate Alamar blue assay; format: functional; conditions: H37Rv ATCC 27294, 120 h
How it was run: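 M. tuberculosis H37Rv grown 24 h at 37 °C, 150 rpm, in Middlebrook 7H9 + 10% OADC, washed, set to 0.1 McFarland and diluted 1:25. Two-fold dilutions in 7H9, final […], 5 days at 37 °C. Resazurin (Alamar Blue)/10% Tween 80 added for 24 h. MIC is the lowest concentration preventing a blue-to-pink change. Triplicates averaged.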

[2] = Cytotoxicity against african green monkey BGMK cells after 24 hrs by MTT assay; format: cell-based; conditions: chlorocebus aethiops, read-out: MLD50
[3] = Cytotoxicity against human HepG2 cells after 24 hrs by MTT assay; format: cell-based; conditions: read-out: MLD50
How it was run: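 HepG2 cells kept in RPMI 1640 with 10% heat-inactivated FCS and gentamicin at 37 °C under 5% CO2. Seeded at 5 × 10^3 cells/well and allowed to adhere for 18 h. Exposed to compound at 200–25 μg/mL for 24 h, then MTT (5 mg/mL solution) for 3 h. Absorbance is taken as % of untreated control after background subtraction, and MLD50 is derived.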

[4] = Selectivity index, ratio of MDL50 for african green monkey BGM cells to MIC for Mycobacterium tuberculosis H37Rv ATCC 27294; format: functional
[5] = Selectivity index, ratio of MDL50 for human HepG2 cells to MIC for Mycobacterium tuberculosis H37Rv ATCC 27294; format: functional

Row | SMILES | MIC [1] | CC50 at 24 h [2] [µg/mL] | CC50 at 24 h [3] [µg/mL] | Ratio [4] | Ratio [5]
1 | C=Cc1cn(-c2ccccc2OC)nn1 | > 100 µg/mL | – | – | – | –
2 | O=C(N/N=C/c1cn(-c2ccc(Cl)c(Cl)c2)nn1)c1ccncc1 | 6.9 µM | > 1000 | > 1000 | >400 | >400
3 | N#Cc1ccc(-n2cc(CF)nn2)cc1 | > 100 µg/mL | – | – | – | –
4 | O=C(N/N=C/c1cn(-c2ccc([N+](=O)[O-])cc2)nn1)c1ccncc1 | 1.8 µM | > 1000 | > 1000 | >1612 | >1612
5 | Cc1ccccc1-n1cc(CO)nn1 | > 100 µg/mL | – | – | – | –
6 | FC(F)(F)c1cn(-c2cc(Cl)cc(Cl)c2)nn1 | 177 µM | – | – | – | –
7 | C=Cc1cn(-c2ccccc2)nn1 | > 100 µg/mL | – | – | – | –
8 | O=Cc1cn(-c2cc(Cl)ccc2Cl)nn1 | > 100 µg/mL | – | – | – | –
9 | O=C(N/N=C/c1cn(-c2ccc(F)cc2)nn1)c1ccncc1 | 4 µM | > 1000 | > 1000 | >800 | >800
10 | COc1cccc(-n2cc(C=O)nn2)c1 | 123 µM | – | – | – | –
11 | C=Cc1cn(-c2ccc([N+](=O)[O-])cc2)nn1 | > 100 µg/mL | – | – | – | –
12 | N#Cc1cccc(-n2cc(CF)nn2)c1 | > 100 µg/mL | – | – | – | –
13 | N#Cc1ccc(-n2cc(CO)nn2)cc1 | > 100 µg/mL | – | – | – | –
14 | C=Cc1cn(-c2ccc(Cl)cc2)nn1 | 243 µM | – | – | – | –
15 | Cc1ccc(-n2cc(C=O)nn2)cc1 | 66.7 µM | – | – | – | –
16 | COc1ccc(-n2cc(/C=N/NC(=O)c3ccncc3)nn2)cc1 | 7.7 µM | > 1000 | > 1000 | >400 | >400
17 | Cc1cccc(-n2cc(C=O)nn2)c1 | 134 µM | – | – | – | –
18 | Cc1cccc(-n2cc(CO)nn2)c1 | > 100 µg/mL | – | – | – | –
19 | OCc1cn(-c2ccc(Cl)c(Cl)c2)nn1 | > 100 µg/mL | – | – | – | –
20 | O=C(N/N=C/c1cn(-c2ccccc2)nn1)c1ccncc1 | 8.5 µM | > 1000 | > 1000 | >400 | >400
21 | Cc1ccccc1-n1cc(/C=N/NC(=O)c2ccncc2)nn1 | 8.1 µM | > 1000 | 314 (≈ 1030 µM) | 400 | 126
22 | Cc1cccc(-n2cc(/C=N/NC(=O)c3ccncc3)nn2)c1 | 2 µM | 262 (≈ 855 µM) | 124 (≈ 405 µM) | 422 | 200
23 | OCc1cn(-c2ccc(F)cc2)nn1 | > 100 µg/mL | – | – | – | –

Row | SMILES | MIC [1] | CC50 at 24 h [2] [µg/mL] | CC50 at 24 h [3] [µg/mL] | Ratio [4] | Ratio [5]
24 | OCc1cn(-c2cc(Cl)ccc2Cl)nn1 | > 100 µg/mL | – | – | – | –
25 | FCc1cn(-c2cc(Cl)cc(Cl)c2)nn1 | 406 µM | – | – | – | –
26 | Cc1ccccc1-n1cc(C=O)nn1 | 267 µM | – | – | – | –
27 | OCc1cn(-c2ccc(Cl)cc2)nn1 | > 100 µg/mL | – | – | – | –
28 | Nc1nnc(-c2cccc(-n3cc(CO)nn3)c2)s1 | > 100 µg/mL | – | – | – | –
29 | Cc1ccc(-n2cc(CO)nn2)cc1 | > 100 µg/mL | – | – | – | –
30 | N#Cc1cccc(-n2cc(CO)nn2)c1 | > 100 µg/mL | – | – | – | –
31 | COc1ccc(-n2cc(CO)nn2)cc1 | > 100 µg/mL | – | – | – | –
32 | COc1ccccc1-n1cc(C=O)nn1 | 246 µM | – | – | – | –
33 | O=C(N/N=C/c1cn(-c2cccc(Cl)c2)nn1)c1ccncc1 | 1.8 µM | > 1000 | > 1000 | >1612 | >1612
34 | C=Cc1cn(-c2ccc(Cl)c(Cl)c2)nn1 | > 100 µg/mL | – | – | – | –
35 | FCc1cn(-c2cccc(Cl)c2)nn1 | 472 µM | – | – | – | –
36 | O=Cc1cn(-c2cccc(Cl)c2)nn1 | 121 µM | – | – | – | –
37 | OCc1cn(-c2cccc(Cl)c2)nn1 | > 100 µg/mL | – | – | – | –
38 | O=Cc1cn(-c2ccc([N+](=O)[O-])cc2)nn1 | 115 µM | – | – | – | –
39 | OCc1cn(-c2ccccc2Cl)nn1 | > 100 µg/mL | – | – | – | –
40 | FC(F)c1cn(-c2cccc(Cl)c2)nn1 | > 100 µg/mL | – | – | – | –
41 | O=C(N/N=C/c1cn(-c2cc(Cl)ccc2Cl)nn1)c1ccncc1 | 3.4 µM | > 1000 | > 1000 | >800 | >800
42 | C=Cc1cn(-c2cc(Cl)ccc2Cl)nn1 | 13 µM | > 1000 | > 1000 | >321 | >321
43 | NNC(=O)c1ccncc1 [ISONIAZID] | 0.437 µM | – | – | – | –
44 | Nc1nnc(-c2cccc(-n3cc(C(F)F)nn3)c2)s1 | 340 µM | – | – | – | –
45 | COc1cccc(-n2cc(/C=N/NC(=O)c3ccncc3)nn2)c1 | 3.8 µM | > 1000 | – | >800 | –
46 | COc1ccccc1-n1cc(CO)nn1 | > 100 µg/mL | – | – | – | –

Row | SMILES | MIC [1] | CC50 at 24 h [2] [µg/mL] | CC50 at 24 h [3] [µg/mL] | Ratio [4] | Ratio [5]
47 | OCc1cn(-c2cc(Cl)cc(Cl)c2)nn1 | > 100 µg/mL | – | – | – | –
48 | OCc1cn(-c2ccccc2)nn1 | > 100 µg/mL | – | – | – | –
49 | O=Cc1cn(-c2ccccc2)nn1 | 144 µM | – | – | – | –
50 | FCc1cn(-c2ccc(Br)cc2)nn1 | 390 µM | – | – | – | –
51 | COC(=O)c1cn(-c2cc(Cl)cc(Cl)c2)nn1 | > 100 µg/mL | – | – | – | –
52 | C=Cc1cn(-c2ccc(OC)cc2)nn1 | 244 µM | – | – | – | –
53 | COc1cccc(-n2cc(CO)nn2)c1 | > 100 µg/mL | – | – | – | –
54 | O=Cc1cn(-c2ccc(Cl)cc2)nn1 | 60.2 µM | 97 (≈ 467 µM) | 71 (≈ 342 µM) | 8 | 6
55 | N#Cc1cccc(-n2cc(C(F)F)nn2)c1 | 114 µM | – | – | – | –
56 | O=C(N/N=C/c1cn(-c2ccc(Cl)cc2)nn1)c1ccncc1 | 1.8 µM | > 1000 | > 1000 | >1612 | >1612
57 | O=[N+]([O-])c1ccc(-n2cc(CO)nn2)cc1 | > 100 µg/mL | – | – | – | –
58 | O=Cc1cn(-c2ccc(Cl)c(Cl)c2)nn1 | 207 µM | – | – | – | –
59 | COc1ccc(-n2cc(C=O)nn2)cc1 | 123 µM | – | – | – | –
60 | O=Cc1cn(-c2ccccc2Cl)nn1 | 241 µM | – | – | – | –
61 | OCc1cn(-c2ccc(Br)cc2)nn1 | > 100 µg/mL | – | – | – | –
62 | O=Cc1cn(-c2ccc(F)cc2)nn1 | 131 µM | – | – | – | –
63 | COc1ccccc1-n1cc(/C=N/NC(=O)c2ccncc2)nn1 | 1.9 µM | > 1000 | > 1000 | >1612 | >1612
64 | Cc1ccc(-n2cc(/C=N/NC(=O)c3ccncc3)nn2)cc1 | 4 µM | > 1000 | 118 (≈ 385 µM) | >800 | 94
65 | CO[C@H]1/C=C/O[C@@]2(C)Oc3c(C)c(O)c4c(O)c(c(/C=N/N5CCN(C)CC5)c(O)c4c3C2=O)NC(=O)/C(C)=C\C=C\[C@H](C)[C@H](O)[C@@H](C)[C@@H](O)[C@@H](C)[C@H](OC(C)=O)[C@@H]1C [RIFAMPIN] | 1.21 µM | – | – | – | –
66 | O=C(N/N=C/c1cn(-c2ccccc2Cl)nn1)c1ccncc1 | 3.8 µM | > 1000 | 263 (≈ 805 µM) | >800 | 210
67 | FCc1cn(-c2ccc(Cl)cc2)nn1 | 472 µM | – | – | – | –
